We go through four proteins from ChEMBL document CHEMBL1131831, “A rapid method to identify exo-protease inhibitors” (Bioorg Med Chem Lett, 1999).

Substrate in series [1]: COCCOCCOCCOCCOC(=O)N[C@@H](C)C(=O)N[C@H](C)C(=O)N(C)c1ccc(C#C/C=C/c2ccc([N+](=O)[O-])c(O)c2)cc1
The series can be described thus: Proteolysis constant (Km), when mixed with elastase enzyme for the conversion of water-soluble compound to fluorescent oil-soluble compound. Summed up: (§1)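 Porcine pancreatic trypsin (type IX), porcine pancreatic kallikrein, bovine spleen cathepsin B and porcine pancreatic elastase, each enzyme added to 12 µM substrate solution over mineral oil, shaken at 37 °C. Buffers: trypsin 10 mM Tris-HCl pH 7.8; kallikrein 50 mM Tris pH 9.0; cathepsin B 100 mM potassium phosphate pH 6.0; elastase 10 mM Tris-HCl pH 7.5. Released fluorophore in the oil is diluted with n-heptane and quantified at 424 nm against oil absorbance at 272 nm.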

Substrate in series [2]: CC(C)C[C@H](NC(=O)[C@H](N)Cc1ccc(O)cc1)C(=O)N[C@@H](C(=O)N(C)c1ccc(C#C/C=C/c2ccc([N+](=O)[O-])c(O)c2)cc1)C(C)C
The series can be described thus: Proteolysis constant (Km), when mixed with human leukocyte elastase (HLE) enzyme for the conversion of water-soluble compound to fluorescent oil-soluble compound. Summed up:
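Human leukocyte elastase (1 unit = 1.2 µg; releases 1 µmol/min p-nitrophenol from N-t-BOC-L-alanine-p-nitrophenyl ester, pH 6.5, 37 °C) in 50 mM NaOAc, 100 mM NaCl, 8 mM NaN3 pH 6.0. Enzyme mixed with 12 µM substrate in buffer under a trace mineral-oil layer, shaken at 37 °C. Released fluorophore extracted into oil, diluted with n-heptane, quantified by absorbance at 424 nm against oil at 272 nm.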

Substrate in series [3]: CN(C(=O)[C@@H](CCCCC(=N)N)NC(=O)[C@H](Cc1ccccc1)NC(=O)[C@H]1CCCN1C(=O)OCc1ccccc1)c1ccc(C#C/C=C/c2ccc([N+](=O)[O-])c(O)c2)cc1
As to the kind of experiment: Proteolysis constant (Km), when mixed with kallikrein enzyme for the conversion of water-soluble compound to fluorescent oil-soluble compound. Summed up:
as §1

Substrate in series [4]: CC[C@@H](C)[C@@H](NC(=O)OCc1ccccc1)C(=O)N1CCC[C@H]1C(=O)N[C@H](CCCCC(=N)N)C(=O)N(C)c1ccc(C#C/C=C/c2ccc([N+](=O)[O-])c(O)c2)cc1
As to the kind of experiment: Proteolysis constant (Km), when mixed with trypsin enzyme for the conversion of water-soluble compound to fluorescent oil-soluble compound. As to conditions: Sus scrofa. In short, it runs like this:
as §1

For orientation: Km means the concentration of substrate that gives half-maximal velocity.

B1: Chymotrypsin-like elastase family member 2A (Sus scrofa), P08419 (protein)
chain: MIRALLLSTLVAGALSCGLPANLPQLPRVVGGEDARPNSWPWQVSLQYDSSGQWRHTCGGTLVDQSWVLTAAHCISSSRTYRVVLGRHSLSTNEPGSLAVKVSKLVVHQDWNSNQLSNGNDIALLKLASPVSLTDKIQLGCLPAAGTILPNNYVCYVTGWGRLQTNGASPDILQQGQLLVVDYATCSKPGWWGSTVKTNMICAGGDGIISSCNGDSGGPLNCQGANGQWQVHGIVSFGSSLGCNYYHKPSVFTRVSNYIDWINSVIANN
As for B1, the Km in series [1] came to 325 µM.

B2: Neutrophil elastase (Homo sapiens), P08246 (protein)
chain: MTLGRRLACLFLACVLPALLLGGTALASEIVGGRRARPHAWPFMVSLQLRGGHFCGATLIAPNFVMSAAHCVANVNVRAVRVVLGAHNLSRREPTRQVFAVQRIFENGYDPVNLLNDIVILQLNGSATINANVQVAQLPAQGRRLGNGVQCLAMGWGLLGRNRGIASVLQELNVTVVTSLCRRSNVCTLVRGRQAGVCFGDSGSPLVCNGLIHGIASFVRGGCASGLYPDAFAPVAQFVNWIDSIIQRSEDNPCPHPRDPDPASRTH
As to B2, in series [2], the Km came to 16.1 µM.

B3: Kallikrein 1 (Sus scrofa), O97506 (protein)
chain: MEVIVLFRIISFRQAVYFMCLFAAVSCGCLPQLHKNTFFRGGDVSAMYTPSARHCQMMCTFHPRCLLFSFLPADSTSVTDKRFGCFLKDSVTGMLPRVLRENAISGHSLKQCGHQIRACHRDIYKGIDMRGVNFNVSKVKTVEECQERCTNSIHCLFFTYATQAFNNAEYRNNCLLKHSPGGTPTSIKVLANVESGFSLKPCADSEIGCHMDIFQHLAFSDVDVARVIAPDAFVCRTICTYHPNCLFFTFYTNAWKIESQRNVCFLKTSHSGTPSFPTPQENAISGYSLLTCKQTLPEPCHSKIYSEVDFEGEELNVTFVQGANLCQETCTKTIRCQFFTYSLHPEDCRGEKCKCSLRLSSDGSPTKITHGMRASSGYSLRLCRSGDHSACATKANTRIVGGTDSFLGEWPWQVSLQAKLRAQNHLCGGSIIGHQWVLTAAHCFDGLSLPDIWRIYGGILNISEITKETPFSQVKEIIIHQNYKILESGHDIALLKLETPLNYTDFQKPICLPSRDDTNVVYTNCWVTGWGFTEEKGEIQNILQKVNIPLVSNEECQKSYRDHKISKQMICAGYKEGGKDACKGESGGPLVCKYNGIWHLVGTTSWGEGCARREQPGVYTKVIEYMDWILEKTQDDDGQSWMK
Take B3: the Km in series [3] came to 92.2 µM.

B4: Trypsin (Sus scrofa), P00761 (protein)
chain: FPTDDDDKIVGGYTCAANSIPYQVSLNSGSHFCGGSLINSQWVVSAAHCYKSRIQVRLGEHNIDVLEGNEQFINAAKIITHPNFNGNTLDNDIMLIKLSSPATLNSRVATVSLPRSCAAAGTECLISGWGNTKSSGSSYPSLLQCLKAPVLSDSSCKSSYPGQITGNMICVGFLEGGKDSCQGDSGGPVVCNGQLQGIVSWGYGCAQKNKPGVYTKVCNYVNWIQQTIAAN
With B4, in series [4], the Km was found to be 97 µM.
